Compound activity from PubChem.
WT yeast gro inh: growth inhibition of WT yeast, mitochondrial fusion screen. 190,000 tested, 2.1% active. mitochondrial fusion phenotypic screen, WT strain. AID 1362. inhibition, % at 10 µM; in the data active means inhibition above about 58%; tested in S. cerevisiae
CSC inhib: cancer stem cell inhibition; inhibition, % at 7.5 µM; cancer stem cell-like cells viability, luminescence; 300,000 tested, 1.1% active; in the data active means inhibition above about 75%; inconclusive means no clear call, values can overlap the other calls; tested in HMLE shEcad cells
Efflux pump mplx: blocks antifungal efflux pumps in multiplex yeast assay; inhibition, % at 10 µM; 330,000 tested, 0.44% active; S. cerevisiae Candida pump triplex, Nile Red efflux;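 active means plate passing quality check with inhibition over a set limit, or well fluorescence over plate mean plus 4 SD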;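 further: Nile Red retained in pooled yeast measured as flow cytometry median fluorescence; 0% = buffer negative control and 100% = Enniatin B positive control; higher means more Nile Red kept so more efflux inhibition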
SUMO Mot1 rescue: blocks SUMOylation pathway, rescuing yeast Mot1-301 growth; AID 2716; growth rescue, % at 18.8 µM; S. cerevisiae Mot1-301 growth rescue, ATP luminescence, 38.5C; percent above DMSO median, 100 means doubled; 320,000 tested, 1% active;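 active means every valid replicate shows activation above 250% relative to neutral control wells; inactive means the rest, any valid replicate at or below 250%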;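 further: OY570 slx delta 5 strain wells were the positive control but not used for scaling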
T cruzi repl: blocks replication of Trypanosoma cruzi. inhibition, % (no concentration beside the values). T. cruzi beta-gal in NIH3T3, luminescence, 90 h. 300,000 tested, 1.4% active. AID 1885;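 active means mean inhibition across valid replicates above about 55%, limit read from the data; inconclusive means mean below that limit but half or more replicates reach it; inactive means mean below it, under half of replicates reach it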;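 further: signal also drops with host cell toxicity which is not excluded here; 0% = plate median of DMSO wells and 100% = zero luminescence signal; higher percent means less beta-gal luminescence so fewer parasites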
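System: mouse NIH/3T3 fibroblasts infected with β-gal-expressing T. cruzi Tulahuen C4 / Input: NIH/3T3 cells, 5,000 per well / Buffer or medium: Low-serum DMEM with 2% FBS / Probe or stimulus: 5000 reporter trypomastigotes per well / Schedule: ≥90 h infection period, 3 h prior cell attachment / Measured by: GalScreen luminescence, 60 min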
Beta cell apopt: blocks beta cell apoptosis; INS-1E cytokine-induced death, ATP luminescence, 48 h; percent of positive-control rescue, neutral wells zero; protection from apoptosis, % (concentration not given with the values); 300,000 tested, 0.8% active; AID 435005;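 active means Every replicate reaches about 75%, or at least half do and their mean reaches it too, limit read from the data; inconclusive means At least half of replicates reach the limit but their mean does not; inactive means Under half of replicates reach the limit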;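 further: 0% = cytokine-treated negative control wells and 100% = positive control rescue; higher means more ATP so stronger rescue from cytokine killing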
An asterisk follows results filed as active; u = inconclusive; x = not tested or not shown. In the library only some 4.8% were active in any assay of this set; here they are far more common.

SMILES | WT yeast gro inh | CSC inhib | Efflux pump mplx | SUMO Mot1 rescue | T cruzi repl | Beta cell apopt
COc1cccc(C=Nc2cc(C)cc(C)c2)c1O | 7 | -12 | 0 | 10 | 1 | -12
CCN(c1ccccc1)S(=O)(=O)c1ccc(OC)c(NC(=O)Cc2ccc(F)cc2)c1 | x | 47 | 0 | 13 | x | -3
COc1ccc(S(=O)(=O)N2CCCC2C(=O)Nc2ccc(O)cc2)cc1 (stereo not given) | 7 | x | 0 | 3 | -6 | 1
O=C(Nc1ccc2nc(-c3cccs3)[nH]c2c1)c1cccs1 | 1 | 7 | 0 | 7 | -2 | 32
COc1ccc(C(=O)NN(C)c2nc(-c3ccccc3)nnc2C(F)(F)F)cc1 | 64* | -1 | 0 | 3 | -2 | 2
CC12CC3CC(C)(C1)CC(C(=O)NC(=S)N1CCCCC1)(C3)C2 | 77* | -7 | 0 | 40 | 2 | -5
COCc1ccc(-c2c(-c3cccc(OC)c3)sc3ccc(OC)cc23)cc1 | x | 47 | 0 | -21 | x | 0
COc1ccc(CNCCC(c2ccccc2)c2ccc3c(c2)OCO3)cc1 (stereo not given) | -11 | 23 | 0 | -4 | 59* | 85*
C#CCOCCOCCOCCNc1nc(N2CCN(C(=O)CCCCCCCCCCNC(=O)[C@H]([C@@H](C)CC)n3cc(CCCCCN)nn3)CC2)nc(N2CCN(C(=O)CCCCCCCCCCNC(=O)[C@@H]([C@H](C)CC)n3cc(CCCCCN)nn3)CC2)n1 | x | 167* | 0 | -5 | x | 115*
CC(C)(C)c1cc(Cl)ccc1OCCOCCN1CCCC1 | x | 93* | 0 | 103 | 47 | 4
C#CCOCCOCCOCCNc1nc(N2CCN(C(=O)CCCCCCCCCCNC(=O)Cn3cc(C[C@@H](C)O)nn3)CC2)nc(N2CCN(C(=O)CCCCCCCCCCNC(=O)[C@H](CCCN=C(N)N)n3cc(C[C@@H](C)CC)nn3)CC2)n1 | x | -14 | 0 | -13 | 66* | 61
c1ccc(CNc2nc(-c3cccnc3)nc3ccccc23)cc1 | x | 3 | 0 | -13 | 45 | -7
CC(C)C[C@H](NC(=O)[C@H](Cc1ccccc1)n1c(=O)[nH]c2ccccc2c1=O)C(=O)N1CCC[C@H]1C(=O)O | x | 5 | 0 | 3 | -15 | -2
N#Cc1ccc(NC(=O)Nc2ccc(Cl)cc2)cc1 | 63* | x | 0 | -20 | 71* | 105*
Cc1ccc(Sc2cc(NCCCO)c([N+](=O)[O-])c3nonc23)cc1 | x | 7 | 0 | -6 | 56* | -11
CC1CN(c2nc3ccccc3nc2C(C#N)C(=O)OC2CCCCC2)CC(C)O1 (stereo not given) | 60* | 12 | 0 | 7 | 63* | 33
CCOC(=O)c1ccc(NC(=O)Nc2ccon2)cc1 | x | 78* | 0 | -19 | 30 | 23
CC(=O)NC(CC(=O)OCC(=O)c1ccc(NC(=O)CC(C)C)cc1)c1ccccc1 (stereo not given) | x | -16 | 0 | 7 | x | -6
CC(C)Cc1ccc(CN2CCC(n3nccc3NC(=O)C3CCCC3)CC2)cc1 | x | -9 | 0 | 10 | 59* | -2
CCCCOC(=O)Cn1c(=O)n(CC(=O)OCCCC)c2ccccc21 | -5 | -2 | 0 | -2 | 9 | -4
O=c1c(Cl)c(NCc2ccc(F)cc2)cnn1C12CC3CC(CC(C3)C1)C2 | 3 | 75* | 0 | 99 | 16 | 9
CCOC(=O)Cn1c(COc2ccccc2OC)[n+](C)c2ccccc21 | x | -15 | 0 | -2 | 5 | 1
CCOC(=O)c1nnn2c1nc(Nc1cccc(C(F)(F)F)c1)c1ccccc12 | x | 10 | 0 | 97 | 6 | 58
CCCCn1c(=O)nc2n(-c3ccc(Cl)cc3)c3ccccc3cc-2c1=O | -11 | 16 | 0 | 17 | 6 | -1
O=C(Nc1nnc(-c2cccs2)o1)c1cc(-c2ccccc2)nc2ccccc12 | 71* | 49 | 0 | 17 | 20 | 9
SMILES | WT yeast gro inh | CSC inhib | Efflux pump mplx | SUMO Mot1 rescue | T cruzi repl | Beta cell apopt
O=C(NCc1cccnc1)c1ccc(Cn2c(=S)[nH]c3ccc(Br)cc3c2=O)cc1 | 4 | 4 | 0 | 11 | 12 | 98*
COc1ccc(OCCn2cnc3ccccc32)cc1 | x | -9 | 0 | -3 | 17 | -7
CN(Cc1ccccc1)Cc1c[nH]c2ccccc12 | 14 | 23 | 0 | -1 | 55* | 4
C#CCOCCOCCOCCNc1nc(N2CCN(C(=O)CCCCCCCCCCNC(=O)[C@H]([C@@H](C)CC)n3cc(CCCCCN)nn3)CC2)nc(N2CCN(C(=O)CCCCCCCCCCNC(=O)[C@H]([C@@H](C)CC)n3cc(CCCCN=C(N)N)nn3)CC2)n1 | x | -15 | 1 | -18 | x | 98*
Cc1c(Br)cc(C(=O)N2CCN(CCO)CC2)c(C)c1C | 13 | -2 | 0 | -21 | -3 | -2
O=C(NCCCn1ccnc1)C(=O)NCC(c1cccnc1)N1CCN(c2ccc(F)cc2)CC1 (stereo not given) | -5 | 16 | 0 | 4 | 40 | 6
O=C(/C=C/c1ccncc1)c1cc(Cl)ccc1O | x | 25 | -1 | 30 | 66* | 9
COCCCn1c(C)csc1=Nc1cccnc1 | -7 | x | 0 | -5 | 0 | 0
CC1=Nc2ccccc2N=C(NC(=O)CN2CCN(c3ccccc3)CC2)C1c1ccccc1 (stereo not given) | -2 | 11 | 0 | 1 | 63* | 1
Cc1nc2c3cc(F)ccc3n(Cc3ccccc3)c2s1 | 38 | 118* | 0 | 143 | -40 | 100*
CC(=O)NC(Cc1c[nH]c2ccccc12)C(=O)NCCc1ccccn1 (stereo not given) | x | -9 | 0 | -16 | -1 | 0
CCN(CC(=O)Nc1ccc(NC(C)=O)cc1)C(=O)CCCc1nc2ccccc2c(=O)[nH]1 | x | -11 | 0 | -1 | -3 | 2
CCOc1cc(-c2sc(Nc3cc(C)ccc3OC)n[n+]2-c2ccccc2)ccc1OC | x | 45 | 0 | -19 | x | 94*
CCOC(=O)c1cnc(-n2nc(C)cc2C)nc1NC | -37 | -14 | 0 | -7 | -8 | 0
CC(=O)Nc1ccc(C2=CC(=O)C[C@H](c3ccc4c(c3)OCO4)C2)cc1 | x | 13 | 0 | 6 | x | 91*
COc1ccc(CCNC(=O)CSc2nn(-c3ccccc3)c(=S)s2)cc1OC | -5 | 12 | 0 | 7 | 1 | 0
Cc1ccccc1NC1=C(Cl)C(=O)OC1OC(=O)c1ccccc1C (stereo not given) | 68* | -7 | 0 | -7 | -1 | -5
Cc1nc2scc(-c3ccccc3)c2c(=O)n1N | 1 | x | 0 | 1 | -1 | 0
COCCCn1c(=S)[nH]c2sc3c(c2c1=O)CCCC3 | x | 11 | 0 | 1 | -10 | 1
CCN(CC)C(=O)Cn1c(=O)n(CCCCCC(=O)Nc2ccccc2)c(=O)c2sccc21 | -4 | 5 | -1 | 3 | 4 | -10
COCCn1c(SC(C)C(=O)NCC2CCCO2)nc2scc(-c3ccc(F)cc3)c2c1=O (stereo not given) | x | -18 | 0 | 69 | 7 | 5
Oc1c(Cl)cc(Cl)cc1/C=N/NC(=S)NC1CC2C=CC1C2 (stereo not given) | x | 100* | 0 | 27 | -3 | x
O=C(CNC(=O)C(c1ccccc1)c1ccccc1)N/N=C/c1ccc(O)cc1O | x | 133* | 0 | 6 | 23 | 44
O=C(Nc1ncccc1O)c1cccc(S(=O)(=O)N2CCc3ccccc32)c1 | 69* | 3 | 0 | x | 29 | 1
Cn1c(SCC(=O)NN2C(=O)NC(C)(c3ccccc3)C2=O)nnc1-c1ccncc1 (stereo not given) | x | -13 | 0 | 3 | x | 4
